From paper PMC11931566 (RSC Medicinal Chemistry, 2025)
Where two headings read alike, the source gives them in different places. Each block holds one compound with its values, some of them ahead of it.

Assays:
BAX = assay: Western blot in A549 cells, BAX; type: cell-based, human; conditions: 24 h
CDK8 = assay: Western blot in A549 cells, CDK8; type: cell-based, human; conditions: western blot (Fig. S1)
eight renal cancer cells = assay: GI50 evaluation, renal cancer cells; type: cell-based, human; conditions: for GI50: Homo sapiens
Procedure, shortened: (§1)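 GI50 determined per human cancer cell line, grouped by tumour type, with a 3 μM cut-off applied. Per-panel average GI50 and range were calculated. Fold change was taken as the ratio of the average GI50 to that of a reference antitumor ether lipid.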

A549 cells [1] = assay: Cell cycle distribution analysis; type: cell-based, human; conditions: 24 h, different concentrations
Procedure, shortened: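 A549 lung cancer cells were treated with several concentrations of test compound, stained with propidium iodide for DNA content, and analysed by flow cytometry. Fractions in G0/G1, S and G2/M phases were quantified.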

caspase 8 = assay: Western blot in A549 cells, caspase 8; type: cell-based, human; conditions: 24 h
58 cancer cell lines = assay: Spectrum of anticancer activity, 58 cancer cell lines; type: cell-based, human; conditions: 10 μM
Procedure, shortened: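 Spectrum screen over 58 human cancer cell lines covering leukemia, CNS, prostate, breast, lung and other tumour types, run in the NCI-60 screen at the National Cancer Institute. % growth inhibition per line; counts of lines above 50% and above 100% inhibition, plus mean growth inhibition across the 58 lines.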

CDK7 = assay: Western blot in A549 cells, CDK7; type: cell-based, human; conditions: western blot (Fig. S1)
[2] = system: two prostate cancer cell lines; assay: GI50 evaluation, prostate cancer cell lines; type: cell-based, human; conditions: for GI50: Homo sapiens, read-out: calculated average GI50, prostate cancer
Procedure, shortened: as §1

CDK4 = assay: Western blot in A549 cells, CDK4; type: cell-based, human; conditions: 24 h
[3] = system: non-small cell lung cancer cell lines; assay: Cell growth inhibition, panel of nine NSCLC cell lines; type: cell-based, human
Procedure, shortened: as §1

CDK2 = assay: Western blot in A549 cells, CDK2; type: cell-based, human; conditions: 24 h
H322M = assay: Cell growth inhibition; type: cell-based; conditions: Homo sapiens, NCI-H322M, read-out: % growth inhibition, H322M
Procedure, shortened: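 Single-dose screen of non-small cell lung cancer lines (adenocarcinoma, metastatic adenocarcinoma, large cell and squamous carcinoma) with test compound at 10 μM. Read-out is % growth inhibition per cell line. Run as part of the NCI-60 human tumour cell line screen at the National Cancer Institute.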

CDK1 = assay: Western blot in A549 cells, CDK1; type: cell-based, human; conditions: western blot (Fig. S1)
[4] = system: six CNS cancer cell lines; assay: GI50 evaluation, CNS cancer cell lines; type: cell-based, human; conditions: for GI50: Homo sapiens
Procedure, shortened: as §1

[5] = system: ovarian cancer cell lines; assay: GI50 evaluation, ovarian cancer cell lines; type: cell-based, human; conditions: for GI50: Homo sapiens
Procedure, shortened: as §1

phospho-Rb (p-Rb) = assay: Western blot in A549 cells, phospho-Rb; type: cell-based, human; conditions: 24 h
CDK6 = assay: Western blot in A549 cells, CDK6; type: cell-based, human; conditions: 24 h
A549 cells [6] = assay: Annexin V-FITC/PI double staining analysis; type: cell-based, human; conditions: 48 h, different concentrations
Procedure, shortened: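 A549 cells were treated with several concentrations of test compound, stained with annexin-V and propidium iodide, and analysed by FACS. Live, early apoptotic, late apoptotic and necrotic populations were quantified as percentages.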

cyclin D1 = assay: Western blot in A549 cells, cyclin D1; type: cell-based, human; conditions: 24 h
[7] = system: seven colon cancer cell lines; assay: GI50 evaluation, colon cancer cell lines; type: cell-based, human; conditions: for GI50: Homo sapiens
Procedure, shortened: as §1

PARP = assay: Western blot in A549 cells, PARP and cleaved PARP; type: cell-based, human; conditions: 24 h
[8] = Selectivity against normal cells, MRC-5; type: cell-based, human; conditions: human, MRC-5 normal foetal lung fibroblast cells
[9] = system: normal human foetal lung fibroblast MRC-5 cell line; assay: Selectivity against normal cells, MRC-5; type: cell-based; conditions: lung cancer cells rather than normal lung cells (MRC-5)
nine melanoma cell lines = assay: GI50 evaluation, melanoma cell lines; type: cell-based, human; conditions: for GI50: Homo sapiens
Procedure, shortened: as §1

[10] = system: five breast cancer cell lines; assay: GI50 evaluation, breast cancer cell lines; type: cell-based, human; conditions: for GI50: Homo sapiens, read-out: calculated average GI50, breast cancer
Procedure, shortened: as §1

ACHN = assay: GI50 evaluation, ACHN renal cancer; type: cell-based, human; conditions: cut-off value of 3 μM
Procedure, shortened: as §1

[11] = system: four leukemic cancer cells; assay: GI50 evaluation, leukemic cancer cells; type: cell-based, human; conditions: from average GI50
Procedure, shortened: as §1

HCT15 = assay: GI50 evaluation, HCT15 colon adenocarcinoma; type: cell-based, human; conditions: cut-off value of 3 μM
Procedure, shortened: as §1

UO31 = assay: GI50 evaluation, UO31 renal cancer; type: cell-based, human; conditions: cut-off value of 3 μM
Procedure, shortened: as §1

HCC2998 = assay: GI50 evaluation, HCC2998 colon cancer; type: cell-based; conditions: Homo sapiens, HCC 2998, read-out: GI50, HCC2998
Procedure, shortened: as §1

COLO205 = assay: GI50 evaluation, COLO205 colon cancer; type: cell-based; conditions: Homo sapiens, COLO 205, read-out: GI50, COLO205
Procedure, shortened: as §1

[12] = read-out: GI50 range, renal cancer
[13] = read-out: calculated average GI50, renal cancer
[14] = Homo sapiens, read-out: GI50 range, non-small cell lung cancer
[15] = Homo sapiens, read-out: calculated average GI50, non-small cell lung cancer
[16] = read-out: GI50 range, CNS cancer
[17] = read-out: calculated average GI50, CNS cancer
[18] = read-out: GI50 range, ovarian cancer
[19] = read-out: calculated average GI50, ovarian cancer
[20] = read-out: GI50 range, colon cancer
[21] = read-out: calculated average GI50, colon cancer
[22] = read-out: calculated average GI50, melanoma

GI50 (eight renal cancer cells; [12]): 0.49 to 1.75 µM
GI50 (eight renal cancer cells; [13]): 1.35 µM
GI50 [2]: 1.6 µM
GI50 [3, 14]: 1.25 to 2.17 µM
GI50 [3, 15]: 1.62 µM
GI50 [4, 16]: 1.23 to 2.03 µM
GI50 [4, 17]: 1.59 µM
GI50 [5, 18]: 0.65 to 9.84 µM
GI50 [5, 19]: 2.64 µM
GI50 [7, 20]: 1.59 to 2.96 µM
GI50 [7, 21]: 1.91 µM
GI50 [8]: 16.7 µM
GI50 (nine melanoma cell lines; read-out: GI50 range, melanoma): 1.57 to 2.34 µM
GI50 (nine melanoma cell lines; [22]): 1.73 µM
SMILES: CCCCCCCCCCCCCCCCCCOc1ccccc1CC(=O)OCC[N+](C)(C)C.[I-] [Compound 6]
BAX level (BAX): dose-dependent upregulation of BAX
CDK8 protein level (CDK8): no dose-dependent inhibition
average fold increase compared to the potency of edelfosine, renal cancer (eight renal cancer cells; from average GI50): 18.5 fold
counts of cells in G0/G1 phase (A549 cells [1]): increased dose-dependently
counts of cells in the S and G2/M phases (A549 cells [1]): decreased in a dose-dependent pattern
caspase 8 cleavage (caspase 8): cleavage of caspase 8
number of cell lines out of 58 inhibited by more than 50% (58 cancer cell lines): 50
number of cell lines out of 58 inhibited by more than 100% (58 cancer cell lines): 9
CDK7 protein level (CDK7): no dose-dependent inhibition
fold increase compared to the potency of edelfosine, prostate cancer ([2]; from average GI50): 33.5 fold
CDK4 protein level (CDK4): dose-dependent inhibition
inhibition at 10 µM ([3]; Homo sapiens, read-out: % growth inhibition (range) against H460, A549, HOP62, HOP92, and H522 cell lines, 10 µM): 88.5 to 114%
average fold increase compared to the potency of edelfosine, NSCLC ([3]; from average GI50): 15.5 fold
CDK2 protein level (CDK2): dose-dependent inhibition
inhibition at 10 µM (H322M): 33.5%
CDK1 protein level (CDK1): no dose-dependent inhibition
fold increase compared to the potency of edelfosine, ovarian cancer ([5]; from average GI50): 9.5 fold
formation of phospho-Rb (p-Rb) (phospho-Rb (p-Rb)): inhibited dose-dependently
CDK6 protein level (CDK6): dose-dependent inhibition
apoptosis induction (early apoptosis population) (A549 cells [6]): increase in the portion of cells that entered the early apoptosis state
necrosis (A549 cells [6]): no significant necrosis
cyclin D1 protein level (cyclin D1): dose-dependent inhibition
average fold increase compared to the potency of edelfosine, colon cancer ([7]; from average GI50): 4 fold
PARP cleavage (PARP): dose-dependent PARP cleavage
selectivity index, average [9]: 10.31
selectivity index, range [9]: 7.70–13.36

GI50 [10]: 1.43 µM
GI50 relative to cut-off, ACHN (ACHN): more than the applied cut-off value
GI50 relative to cut-off, HCT15 (HCT15): outside the applied cut-off window
GI50 [3, 14]: 1.1 to 4.03 µM
GI50 [3, 15]: 1.8 µM
GI50 [4, 16]: 0.97 to 1.62 µM
GI50 [4, 17]: 1.35 µM
GI50 [5, 18]: 0.92 to 7.58 µM
GI50 [5, 19]: 2.67 µM
GI50 relative to cut-off, UO31 (UO31): more than the applied cut-off value
GI50 [7, 20]: 1.04 to 4.39 µM
GI50 [7, 21]: 1.88 µM
GI50 (nine melanoma cell lines; read-out: GI50 range, melanoma): 0.88 to 1.9 µM
GI50 (nine melanoma cell lines; [22]): 1.33 µM
SMILES: CCCCCCCCCCCCCCCCCCOc1ccccc1CC(=O)OCC[N+](CC)(CC)CC.[I-] [Compound 8]
fold increase compared to the potency of edelfosine, breast cancer ([10]; from average GI50): ~47 fold
average fold increase compared to the potency of edelfosine, leukemia [11]: 13 fold
number of cell lines out of 58 inhibited by more than 50% (58 cancer cell lines): 49
number of cell lines out of 58 inhibited by more than 100% (58 cancer cell lines): 10
fold increase compared to the potency of edelfosine, CNS cancer ([4]; from average GI50): more than 15 fold
average fold increase compared to the potency of edelfosine, melanoma (nine melanoma cell lines; from average GI50): 29 fold

GI50 relative to cut-off, ACHN (ACHN): more than the applied cut-off value
GI50 relative to cut-off, HCT15 (HCT15): outside the applied cut-off window
GI50 [3, 14]: 1.22 to 8.22 µM
GI50 [3, 15]: 2.67 µM
GI50 [4, 16]: 1.26 to 2.83 µM
GI50 [4, 17]: 1.82 µM
GI50 [5, 18]: 1.52 to 18.9 µM
GI50 [5, 19]: 6.3 µM
GI50 relative to cut-off, UO31 (UO31): more than the applied cut-off value
GI50 [7, 21]: 2.17 µM
GI50 (nine melanoma cell lines; read-out: GI50 range, melanoma): 1.63 to 2.82 µM
GI50 (nine melanoma cell lines; [22]): 2.07 µM
SMILES: CCCCCCCCCCCCCCCCCCOc1ccccc1CC(=O)OCC[N+]1(C)CCCC1.[I-] [Compound 9]
number of cell lines out of 58 inhibited by more than 50% (58 cancer cell lines): 43
number of cell lines out of 58 inhibited by more than 100% (58 cancer cell lines): 3

GI50 relative to cut-off, ACHN (ACHN): more than the applied cut-off value
GI50 relative to cut-off, HCT15 (HCT15): outside the applied cut-off window
GI50 [3, 14]: 1.32 to 5.78 µM
GI50 [3, 15]: 2.35 µM
GI50 [4, 16]: 1.39 to 2.93 µM
GI50 [4, 17]: 1.92 µM
GI50 [5, 18]: 1.54 to 18.2 µM
GI50 [5, 19]: 6.28 µM
GI50 relative to cut-off, UO31 (UO31): more than the applied cut-off value
GI50 [7, 21]: 2.16 µM
GI50 (nine melanoma cell lines; read-out: GI50 range, melanoma): 1.7 to 2.79 µM
GI50 (nine melanoma cell lines; [22]): 2.07 µM
SMILES: CCCCCCCCCCCCCCCCCCOc1ccccc1CC(=O)OCC[N+]1(C)CCCCC1.[I-] [Compound 10]
number of cell lines out of 58 inhibited by more than 50% (58 cancer cell lines): 31
number of cell lines out of 58 inhibited by more than 100% (58 cancer cell lines): 6

GI50 [10]: > 67.2 µM
GI50 (HCC2998): 2.38 µM
GI50 (eight renal cancer cells; [12]): 12.1 to 72.8 µM
GI50 (eight renal cancer cells; [13]): 25 µM
GI50 [2]: > 53.6 µM
GI50 [3, 14]: 7.05 to 46.8 µM
GI50 [3, 15]: 25.2 µM
GI50 [4, 16]: 8.75 to 58.5 µM
GI50 [4, 17]: 21.4 µM
GI50 [5, 18]: 6.67 to 42.3 µM
GI50 [5, 19]: 25.2 µM
GI50 (COLO205): 2.65 µM
GI50 [7, 20]: 2.38 to 14.7 µM
GI50 [7, 21]: 7.8 µM
GI50 (nine melanoma cell lines; read-out: GI50 range, melanoma): 15.4 to 98.4 µM
GI50 (nine melanoma cell lines; [22]): 38.7 µM
SMILES: CCCCCCCCCCCCCCCCCCOCC(COP(=O)([O-])OCC[N+](C)(C)C)OC (centres unmarked) [edelfosine, reference compound]
